Experimental data as given in ChEMBL document CHEMBL1153228, “Synthesis and in vivo evaluation of bicyclic gababutins” (Bioorg Med Chem Lett, 2010).
Activity calls are given as the source filed them. The calls are words filed in the database; no cut-off is given here.

How the values were obtained:
[1] = molecular target: Voltage-dependent calcium channel alpha2delta subunit (Sus scrofa, UniProt O77773); assay: Displacement of [3H]gabapentin from calcium channel alpha2delta in pig cerebral cortex membrane after 30 mins; format: cell membranes
[2] = Inhibition of L-type amino acid transporter expressed in CHO cells assessed as inhibition of [3H]leucine uptake; format: cell-based
[3] = Elimination half life in rat; format: ADME, organism-based; details: in vivo
[4] = Clearance in rat; format: ADME, organism-based; details: in vivo
[5] = tested on: Rattus norvegicus; assay: Analgesic activity in rat chronic constriction injury weight model assessed as inhibition of pain effect at 3 to 10 mg/kg, po; format: functional, organism-based
How it was run: (§1)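 Rat sciatic-nerve chronic constriction model: loose ligatures placed around the sciatic nerve produce hypersensitivity in one hind paw. Weight borne on each hind paw is measured, and the read-out is the difference between the ipsilateral (affected) and contralateral (unaffected) paw.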

[6] = Lipophilicity, log D at pH 7.4; format: physicochemical; details: buffer
[7] = Bioavailability in rat; format: ADME, organism-based; details: in vivo
[8] = tested on: Rattus norvegicus; assay: Analgesic activity in intrathecally dosed rat chronic constriction injury weight model assessed as inhibition of pain effect; format: functional, organism-based; how it was run: as §1

Sequence of Voltage-dependent calcium channel alpha2delta subunit (O77773 whole entry): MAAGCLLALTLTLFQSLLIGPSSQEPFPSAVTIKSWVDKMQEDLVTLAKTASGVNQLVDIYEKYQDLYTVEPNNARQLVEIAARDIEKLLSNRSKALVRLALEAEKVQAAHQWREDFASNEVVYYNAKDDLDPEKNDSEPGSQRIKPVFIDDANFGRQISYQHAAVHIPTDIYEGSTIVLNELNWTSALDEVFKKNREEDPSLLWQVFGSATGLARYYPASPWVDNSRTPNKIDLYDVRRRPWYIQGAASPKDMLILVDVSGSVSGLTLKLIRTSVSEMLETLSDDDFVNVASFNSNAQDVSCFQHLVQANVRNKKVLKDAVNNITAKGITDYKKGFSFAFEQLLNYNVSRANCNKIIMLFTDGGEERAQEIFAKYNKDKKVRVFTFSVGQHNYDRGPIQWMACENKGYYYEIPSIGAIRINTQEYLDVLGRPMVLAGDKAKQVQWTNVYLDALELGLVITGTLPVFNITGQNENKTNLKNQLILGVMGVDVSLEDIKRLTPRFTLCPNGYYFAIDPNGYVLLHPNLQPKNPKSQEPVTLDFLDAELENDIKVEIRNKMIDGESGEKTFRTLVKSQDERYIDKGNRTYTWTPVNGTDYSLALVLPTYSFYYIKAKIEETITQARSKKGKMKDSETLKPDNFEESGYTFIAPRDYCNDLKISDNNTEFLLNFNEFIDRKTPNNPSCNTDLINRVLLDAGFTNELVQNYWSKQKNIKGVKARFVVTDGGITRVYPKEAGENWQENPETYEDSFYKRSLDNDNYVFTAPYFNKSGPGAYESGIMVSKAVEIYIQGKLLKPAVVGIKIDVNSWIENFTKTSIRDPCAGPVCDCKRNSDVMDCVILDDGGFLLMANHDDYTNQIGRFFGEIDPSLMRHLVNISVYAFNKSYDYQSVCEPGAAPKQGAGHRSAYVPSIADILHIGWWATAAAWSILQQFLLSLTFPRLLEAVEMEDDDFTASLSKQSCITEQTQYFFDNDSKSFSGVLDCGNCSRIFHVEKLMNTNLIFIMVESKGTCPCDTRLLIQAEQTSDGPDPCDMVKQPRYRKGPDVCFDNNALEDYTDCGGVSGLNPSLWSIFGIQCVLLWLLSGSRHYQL

Row | SMILES | IC50 [1] | also measured
1 | NC[C@@]1(CC(=O)O)CC2CCCCC21 (mixture of isomers) | 3.09 µM | 
2 | NC[C@]1(CC(=O)O)CC2CCCCC21 (mixture of isomers) | 0.6 µM | 
3 | NC[C@]1(CC(=O)O)C[C@H]2CCC[C@H]2C1 | 2.6 µM | 
4 | NCC1(CC(=O)O)CC2CCC2C1 (racemic) | 2.9 µM | 
5 | NC[C@]1(CC(=O)O)C[C@H]2CCC[C@H]21 | 0.046 µM | IC50 [2]: > 10000 µM; half-life [3]: 2.3 h; clearance [4]: 4.5 mL/min/kg; Activity [5]: Active; logD [6]: -1; bioavailability [7]: 100%
6 | NC[C@]1(CC(=O)O)C[C@H]2CCCC[C@H]2C1 | 0.72 µM | 
7 | NC[C@@]1(CC(=O)O)C[C@H]2CC[C@H]2C1 | 0.332 µM | 
8 | NCC1(CC(=O)O)CC2CCCCC2C1 (racemic) | > 10 µM | 
9 | NC[C@@]1(CC(=O)O)C[C@H]2CCC[C@H]2C1 | > 10 µM | 
10 | NC[C@]1(CC(=O)O)CC2CCCC21 (mixture of isomers) | 0.025 µM | 
11 | NC[C@@]1(CC(=O)O)C[C@H]2CCCC[C@H]2C1 | > 10 µM | 
12 | NC[C@@]1(CC(=O)O)C[C@@H]2CCC[C@@H]21 | 0.019 µM | IC50 [2]: 6930 µM; Activity [8]: Active
13 | NC[C@]1(CC(=O)O)CCC2CCCC21 (mixture of isomers) | 7.18 µM | 
14 | NCC1(CC(=O)O)CC2CCCC2C1 (racemic) | > 10 µM | 
15 | C[C@@H]1C[C@@](CN)(CC(=O)O)C[C@@H]1C | 0.107 µM | IC50 [2]: 7 µM
16 | NC[C@]1(CC(=O)O)C[C@H]2CC[C@H]2C1 | 0.038 µM | IC50 [2]: 38 µM; half-life [3]: 2.4 h; clearance [4]: 4.3 mL/min/kg; Activity [5]: Active; logD [6]: -1; bioavailability [7]: 84%
17 | NC[C@@]1(CC(=O)O)CC2CCCC21 (mixture of isomers) | 2.8 µM | 
18 | C[C@H]1CC(CN)(CC(=O)O)C[C@@H]1C (relative stereo) [ATAGABALIN] | 0.022 µM | IC50 [2]: 10 µM
